Our source for the Ratio, Drug recovery and fraction unbound values is ChEMBL document CHEMBL3244425 (J Med Chem, 1979).

Data set [1] in a line: Ratio of oxazepam level in brain to blood in albino mouse at 5 mg equivalent of oxazepam/kg after 1 min. The class given is ADME, tissue-based.
Data set [2] is described as follows: Ratio of oxazepam level in brain to blood in albino mouse at 5 mg equivalent of oxazepam/kg after 3 mins. Type of data set: ADME, tissue-based. The note with it: 0.05 h.
Data set [3] in a line: Ratio of oxazepam level in brain to blood in albino mouse at 5 mg equivalent of oxazepam/kg after 5 mins. The class given is ADME, tissue-based.
A short description of data set [4]: Ratio of oxazepam level in brain to blood in albino mouse at 5 mg equivalent of oxazepam/kg after 10 mins. Type of data set: ADME, tissue-based.
Data set [5] in a line: Ratio of oxazepam level in brain to blood in albino mouse at 5 mg equivalent of oxazepam/kg after 20 mins. Type of data set: ADME, tissue-based.
Data set [6] can be described thus: Ratio of oxazepam level in brain to blood in albino mouse at 5 mg equivalent of oxazepam/kg after 40 mins. Type of data set: ADME, tissue-based.
The subject of data set [7] is Mus musculus. The data set is described as follows: Drug excretion in albino mouse assessed as unexcreted drug at 5 mg equivalent of oxazepam/kg after 96 hrs. The class given is ADME, organism-based. The note with it: in vivo.
Data set [8] has as its system Mus musculus. The experiment in a line: Drug excretion in albino mouse assessed as unexcreted drug at 5 mg equivalent of oxazepam/kg after 150 hrs. The class given is ADME, organism-based. The settings on record: in vivo.
A short description of data set [9]: Ratio of oxazepam level in brain to blood in albino mouse at 10 mg equivalent of oxazepam/kg after 2 mins. Type of data set: ADME, tissue-based.
Data set [10] in a line: Ratio of oxazepam level in brain to blood in albino mouse at 10 mg equivalent of oxazepam/kg after 5 mins. The class given is ADME, tissue-based.
A short description of data set [11]: Ratio of oxazepam level in brain to blood in albino mouse at 10 mg equivalent of oxazepam/kg after 10 mins. The class given is ADME, tissue-based.
Data set [12] is described as follows: Ratio of oxazepam level in brain to blood in albino mouse at 10 mg equivalent of oxazepam/kg after 20 mins. The class given is ADME, tissue-based.
Data set [13] in a line: Ratio of oxazepam level in brain to blood in albino mouse at 10 mg equivalent of oxazepam/kg after 30 mins. The class given is ADME, tissue-based. The note with it: 0.5 h.
A short description of data set [14]: Ratio of oxazepam level in brain to blood in albino mouse at 10 mg equivalent of oxazepam/kg after 40 mins. The class given is ADME, tissue-based.
Data set [15] can be described thus: Fraction unbound in 22% albino mouse serum at 10 uM by equilibrium dialysis method in presence of diisopropyl fluorophosphate. The class given is ADME, cell-free. Background: Equilibrium dialysis compares concentrations on both sides of a semipermeable membrane.
A further data set deals with serum albumin (Homo sapiens, UniProt P02768). The data set is described as follows: Binding affinity to human serum albumin at 10 uM after 12 to 20 hrs by scintillation spectrometry. The class given is ADME. The gist of the method: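 HSA as supplied (lipid under 10 mg/g), 1% (10 mg/mL) in 0.05 M buffer. Equilibrium dialysis against buffer for 12-20 h at room temperature, with 10 μM radiolabeled substrate. Free percentage is taken from the ratio of radioactivities on the two sides, then corrected for partial hydrolysis using TLC of ether extracts.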

A short description of data set [16]: Ratio of oxazepam level in brain to blood in albino mouse at 10 mg equivalent of oxazepam/kg after 1 min. Type of data set: ADME, tissue-based.
Data set [17] in a line: Ratio of oxazepam level in brain to blood in albino mouse at 10 mg equivalent of oxazepam/kg after 3 mins. The note with it: 0.05 h. Type of data set: ADME, tissue-based.
Data set [18] relates to Mus musculus. The data set is described as follows: Drug excretion in albino mouse assessed as unexcreted drug at 10 mg equivalent of oxazepam/kg after 100 to 150 hrs. Type of data set: ADME, organism-based. The settings on record: in vivo.
Data set [19] can be described thus: Ratio of oxazepam level in brain to blood in albino mouse at 5 mg equivalent of oxazepam/kg after 2 mins. Type of data set: ADME, tissue-based.
A short description of data set [20]: Ratio of oxazepam level in brain to blood in albino mouse at 15 mg equivalent of oxazepam/kg after 1 min. The class given is ADME, tissue-based.
A short description of data set [21]: Ratio of oxazepam level in brain to blood in albino mouse at 15 mg equivalent of oxazepam/kg after 3 mins. The class given is ADME, tissue-based. The note with it: 0.05 h.
A short description of data set [22]: Ratio of oxazepam level in brain to blood in albino mouse at 15 mg equivalent of oxazepam/kg after 6 mins. Type of data set: ADME, tissue-based. The settings on record: 0.1 h.
The nature of data set [23]: Ratio of oxazepam level in brain to blood in albino mouse at 15 mg equivalent of oxazepam/kg after 12 mins. The settings on record: 0.2 h. Type of data set: ADME, tissue-based.
The nature of data set [24]: Ratio of oxazepam level in brain to blood in albino mouse at 15 mg equivalent of oxazepam/kg after 20 mins. The class given is ADME, tissue-based.
The nature of data set [25]: Ratio of oxazepam level in brain to blood in albino mouse at 15 mg equivalent of oxazepam/kg after 40 mins. Type of data set: ADME, tissue-based.
The subject of data set [26] is Mus musculus. The data set is described as follows: Drug excretion in albino mouse assessed as unexcreted drug at 10 mg equivalent of oxazepam/kg after 96 hrs. The class given is ADME, organism-based. The settings on record: in vivo.
A short description of data set [27]: Ratio of oxazepam level in brain to blood in albino mouse at 10 mg equivalent of oxazepam/kg after 6 mins. Type of data set: ADME, tissue-based. The note with it: 0.1 h.
The nature of data set [28]: Ratio of oxazepam level in brain to blood in albino mouse at 10 mg equivalent of oxazepam/kg after 12 mins. The class given is ADME, tissue-based. The settings on record: 0.2 h.
For data set [29], the system named is Mus musculus. The experiment in a line: Drug excretion in albino mouse assessed as unexcreted drug at 10 mg equivalent of oxazepam/kg after 150 hrs. The settings on record: in vivo. The class given is ADME, organism-based.

serum albumin, sequence (P02768 whole entry): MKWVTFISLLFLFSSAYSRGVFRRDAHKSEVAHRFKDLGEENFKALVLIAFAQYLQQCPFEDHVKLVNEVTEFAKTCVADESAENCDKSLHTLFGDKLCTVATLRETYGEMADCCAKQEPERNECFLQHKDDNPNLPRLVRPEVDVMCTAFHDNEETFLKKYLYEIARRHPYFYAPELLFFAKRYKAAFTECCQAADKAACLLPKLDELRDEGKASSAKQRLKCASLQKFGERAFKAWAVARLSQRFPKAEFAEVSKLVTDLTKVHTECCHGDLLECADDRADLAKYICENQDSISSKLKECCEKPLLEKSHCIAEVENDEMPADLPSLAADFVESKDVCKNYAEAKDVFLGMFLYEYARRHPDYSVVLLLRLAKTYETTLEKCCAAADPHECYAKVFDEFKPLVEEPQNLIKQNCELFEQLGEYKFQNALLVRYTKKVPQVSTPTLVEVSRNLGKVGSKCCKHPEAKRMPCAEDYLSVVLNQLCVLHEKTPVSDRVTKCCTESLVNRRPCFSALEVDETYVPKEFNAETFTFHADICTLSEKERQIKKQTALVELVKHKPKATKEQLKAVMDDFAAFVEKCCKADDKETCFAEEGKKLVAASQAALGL

On to `O=C(CCc1ccccc1)OC1N=C(c2ccccc2)c2cc(Cl)ccc2N[14C]1=O` (stereo not given), for which the Ratio in [1] came out at 0.6; in [2] it was 0.4; in data set [3], 0.5; in [4], 0.5; in data set [5] it was 1.4; in data set [6], 2.2. The Drug recovery with Mus musculus [7] was found to be 26%.

On to `CC(Cc1ccccc1)C(=O)OC1N=C(c2ccccc2)c2cc(Cl)ccc2N[14C]1=O` (single isomer, unassigned; (+)), for which the Drug recovery with Mus musculus [8] is 34%.

Consider `CCC(CC)C(=O)OC1N=C(c2ccccc2)c2cc(Cl)ccc2N[14C]1=O` (stereo not given), for which the Ratio turned out to be 0.7 in data set [9]; 0.6 in data set [10]; 1 in data set [11]; 1.1 in [12]; 1.4 in [13]; 1.7 in data set [14].

Take `CC(C)(Cc1ccccc1)C(=O)OC1N=C(c2ccccc2)c2cc(Cl)ccc2NC1=O` (stereo not given): the fraction unbound at 10 µM in [15] came out at 0.113; at serum albumin it was 0.022.

For the molecule `CC(Cc1ccccc1)C(=O)OC1N=C(c2ccccc2)c2cc(Cl)ccc2NC1=O` (stereo not given), the fraction unbound at 10 µM in data set [15] came out at 0.111; at serum albumin it was 0.051.

As for `CC(C)C(=O)OC1N=C(c2ccccc2)c2cc(Cl)ccc2NC1=O` (stereo not given), the fraction unbound at 10 µM in data set [15] was found to be 0.147; on serum albumin, 0.078.

For the molecule `O=C(CCCc1ccccc1)OC1N=C(c2ccccc2)c2cc(Cl)ccc2N[14C]1=O` (stereo not given), the Ratio turned out to be 0.5 in data set [1]; 0.5 in data set [2]; 0.3 in data set [3]; 0.4 in data set [4]; 1 in data set [5]; 0.9 in data set [6]. The Drug recovery in the data set with Mus musculus [8] is on record as 38%.

`CC(=O)OC1N=C(c2ccccc2)c2cc(Cl)ccc2N[14C]1=O` (stereo not given): the Ratio in data set [16] worked out at 4; in [17] it was 3.4; in [10], 2; in data set [11], 2.4; in data set [13], 4. In addition, in the data set with Mus musculus [18], the Drug recovery stood at 0%.

Regarding `CC(=O)OC1N=C(c2ccccc2)c2cc(Cl)ccc2NC1=O` (stereo not given), the fraction unbound at 10 µM came to 0.285 in data set [15] and 0.246 at serum albumin.

`CC(C)C(=O)OC1N=C(c2ccccc2)c2cc(Cl)ccc2N[14C]1=O` (stereo not given): the Ratio in data set [19] was determined as 0.7; in data set [3] it was 1.2; in data set [4], 1.8; in data set [5] it was 1.9; in data set [6], 2.3.

Turning to `CC(Cc1ccccc1)C(=O)OC1N=C(c2ccccc2)c2cc(Cl)ccc2N[14C]1=O` (single isomer, unassigned; (-)), the Ratio in data set [2] is 0.3; in [3], 1.1; in data set [4] it was 1.6; in [5], 2; in data set [6], 2.1.

For `CCCC(=O)OC1N=C(c2ccccc2)c2cc(Cl)ccc2N[14C]1=O` (stereo not given), the Ratio was found to be 0.2 in data set [20]; 0.3 in data set [21]; 0.4 in [22]; 0.8 in [23]; 1.4 in [24]; 2 in data set [25].

On to `CC(C)(C)C(=O)OC1N=C(c2ccccc2)c2cc(Cl)ccc2N[14C]1=O` (stereo not given), for which the Ratio is listed as 1.7 in [17]; 2 in data set [10]; 2.2 in [11]; 2 in [12]; 2.5 in data set [13]. The Drug recovery in the data set on Mus musculus [26] came to 7%.

As for `O=C(CCCc1ccccc1)OC1N=C(c2ccccc2)c2cc(Cl)ccc2NC1=O` (stereo not given), the fraction unbound at 10 µM in [15] is 0.102; at serum albumin it was 0.034.

In the case of `CC(C)CC(=O)OC1N=C(c2ccccc2)c2cc(Cl)ccc2NC1=O` (stereo not given), the fraction unbound at 10 µM in [15] is 0.067; on serum albumin, 0.093.

As to `CCCC(=O)OC1N=C(c2ccccc2)c2cc(Cl)ccc2NC1=O` (stereo not given), the free fraction (fraction unbound) at 10 µM in [15] was 0.149; at serum albumin, 0.089.

On to `O=C(CCc1ccccc1)OC1N=C(c2ccccc2)c2cc(Cl)ccc2NC1=O` (stereo not given), for which the fraction unbound at 10 µM on serum albumin worked out at 0.052.

`CCC(=O)OC1N=C(c2ccccc2)c2cc(Cl)ccc2N[14C]1=O` (stereo not given): the Ratio in data set [16] is 3.8; in data set [17], 2; in data set [27], 3; in data set [28], 2.4; in data set [12] it was 2.8; in data set [14], 2.8. The Drug recovery in the data set with Mus musculus [29] is listed as 19%.

Consider `CCC(CC)C(=O)OC1N=C(c2ccccc2)c2cc(Cl)ccc2NC1=O` (stereo not given), for which the fraction unbound at 10 µM worked out at 0.038 in data set [15] and 0.06 on serum albumin.

Take `COC(=O)CCC(=O)OC1N=C(c2ccccc2)c2cc(Cl)ccc2NC1=O` (stereo not given): the fraction unbound at 10 µM in data set [15] is 0.299; at serum albumin, 0.172.

What is called fraction unbound is free concentration divided by total concentration.
